Measured values from ChEMBL document CHEMBL2440093, “Discovery of 2-aryl-8-hydroxy (or methoxy)-isoquinolin-1(2H)-ones as novel EGFR inhibitor by scaffold hopping” (Bioorg Med Chem, 2013).

Legend:
A-431 = experiment: Antiproliferative activity against human A431 cells after 72 hrs by MTT assay; assay type: functional, cell-based; conditions: A-431, 72 h
Method in brief: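 A431 cells seeded in 96-well plates and held 24 h at 37 °C before exposure, with cell numbers set so controls stay in exponential growth. Compounds at final 100.0, 10.0, 1.0 and 0.1 μM for 72 h. MTT (5 mg/ml in PBS) added for 4 h, formazan pelleted and dissolved in DMSO, OD 570 nm. Three experiments in triplicate; IC50 from inhibition ratios.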

A549 = experiment: Antiproliferative activity against human A549 cells after 72 hrs by MTT assay; assay type: functional, cell-based; conditions: A549, 72 h
[1] = molecular target: Epidermal growth factor receptor (Homo sapiens, UniProt P00533); experiment: Inhibition of EGFR in shed membrane vesicles of human A431 cells using poly-Glu-Tyr as substrate after 30 mins by ELISA; assay type: cell membranes, A-431
Sequence of Epidermal growth factor receptor (P00533 whole entry): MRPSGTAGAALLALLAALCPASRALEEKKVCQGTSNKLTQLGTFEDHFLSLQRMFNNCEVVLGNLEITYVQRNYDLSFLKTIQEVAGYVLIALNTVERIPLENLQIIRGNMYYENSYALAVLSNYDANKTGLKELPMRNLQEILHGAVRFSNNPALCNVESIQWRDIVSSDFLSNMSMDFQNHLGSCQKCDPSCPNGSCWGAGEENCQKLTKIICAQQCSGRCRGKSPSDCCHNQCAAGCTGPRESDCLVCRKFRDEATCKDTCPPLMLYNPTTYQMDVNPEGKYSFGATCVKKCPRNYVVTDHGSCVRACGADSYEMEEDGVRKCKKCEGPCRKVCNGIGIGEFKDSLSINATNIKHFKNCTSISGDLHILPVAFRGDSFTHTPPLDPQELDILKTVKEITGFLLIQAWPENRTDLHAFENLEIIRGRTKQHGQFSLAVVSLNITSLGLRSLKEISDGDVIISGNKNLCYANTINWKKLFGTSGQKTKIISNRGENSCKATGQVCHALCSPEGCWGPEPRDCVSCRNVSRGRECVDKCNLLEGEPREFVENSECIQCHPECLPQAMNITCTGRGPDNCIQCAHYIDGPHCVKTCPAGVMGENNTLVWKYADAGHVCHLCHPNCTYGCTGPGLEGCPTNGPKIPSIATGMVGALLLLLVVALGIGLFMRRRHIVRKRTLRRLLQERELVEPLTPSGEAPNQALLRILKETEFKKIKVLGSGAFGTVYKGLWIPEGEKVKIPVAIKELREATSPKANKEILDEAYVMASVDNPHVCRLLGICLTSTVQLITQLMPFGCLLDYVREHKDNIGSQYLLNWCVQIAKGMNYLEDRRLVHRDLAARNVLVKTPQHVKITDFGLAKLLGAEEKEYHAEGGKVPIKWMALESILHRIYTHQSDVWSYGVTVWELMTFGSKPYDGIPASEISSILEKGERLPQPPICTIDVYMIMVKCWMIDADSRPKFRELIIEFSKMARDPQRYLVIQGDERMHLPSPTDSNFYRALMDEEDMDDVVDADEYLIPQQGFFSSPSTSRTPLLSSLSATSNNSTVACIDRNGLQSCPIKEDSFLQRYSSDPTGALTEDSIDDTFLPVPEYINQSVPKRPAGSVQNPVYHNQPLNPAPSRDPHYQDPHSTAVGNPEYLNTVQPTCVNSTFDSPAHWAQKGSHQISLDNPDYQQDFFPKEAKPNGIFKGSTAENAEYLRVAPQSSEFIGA

| Structure (SMILES) | IC50 (A-431) [µM] | IC50 (A549) [µM] | IC50 [1] [µM] |
| --- | --- | --- | --- |
| COc1cc(O)c2c(=O)n(Cc3ccccc3)ccc2c1 | 8.29 |  |  |
| COc1cc(O)c2c(=O)n(-c3cccc(C(=O)N4CCCCC4)c3)ccc2c1NC(=O)CCN1CCOCC1 | 11.4 | 13.1 |  |
| C#Cc1cccc(-n2ccc3cc(OC)cc(OC)c3c2=O)c1 | 7.13 | 25.2 | 3.51 |
| COc1cc(O)c2c(=O)n(-c3cccc(C(=O)N4CCCCC4)c3)ccc2c1NC(=O)Nc1ccc(C(=O)N2CCN(C)CC2)cc1 | 19.5 | > 100 |  |
| COc1cc(OC)c2c(=O)n(-c3cccc(C(N)=O)c3)ccc2c1 | 28.2 | 31.3 |  |
| C=CC(=O)Nc1c(OC)cc(OC)c2c(=O)n(-c3cccc(C(=O)N4CCCCC4)c3)ccc12 |  | 14.7 |  |
| COc1cc(OC)c2c(=O)n(-c3cccc(C(F)(F)F)c3)ccc2c1 | 14.8 | 23.3 |  |
| COc1cc(O)c2c(=O)n(-c3ccccc3)ccc2c1 |  | 27.9 |  |
| COc1cc(O)c2c(=O)n(-c3cccc(C(N)=O)c3)ccc2c1 | 15.2 | 24.8 |  |
| COc1cc(OC)c2c(=O)n(-c3ccccc3)ccc2c1 | 5.35 | 44.5 |  |
| COc1cc2c(c(OC)c1)C(=O)N(c1cccc(C(=O)N3CCCCC3)c1)CC2 | 10.8 | 23.4 | 1.23 |
| COc1cc(OC)c2c(=O)n(-c3cccc(C(=O)N4CCCCC4)c3)ccc2c1 | 15.3 | 18.6 | 2.12 |

The remaining compounds from weak to strong by IC50 (A-431), led by results:

| IC50 (A-431) [µM] | IC50 (A549) [µM] | IC50 [1] [µM] | Structure (SMILES) |
| --- | --- | --- | --- |
| 5.32 | 13.2 | 1.18 | COc1cc(O)c2c(c1)CCN(c1cccc(C(=O)N3CCCCC3)c1)C2=O |
| 5.3 | 14.7 |  | C=CC(=O)Nc1c(OC)cc(O)c2c(=O)n(-c3cccc(C(=O)N4CCCCC4)c3)ccc12 |
| 4.44 | 15.9 | 3.06 | C#Cc1cccc(-n2ccc3cc(OC)cc(O)c3c2=O)c1 |
| 4.17 | 15.2 |  | COc1cc(OC)c2c(=O)n(-c3cccc(F)c3)ccc2c1 |
| 3.95 | 17.8 | 5.49 | COc1cc(OC)c2c(=O)n(-c3ccc(F)c(Cl)c3)ccc2c1 |
| 3.88 |  |  | COc1cc(OC)c2c(=O)n(Cc3ccccc3)ccc2c1 |
| 3.79 |  |  | COc1cc(OC)c2c(=O)n(-c3ccc(F)c(F)c3)ccc2c1 |
| 2.25 | 14.2 | 1.38 | COc1cc(O)c2c(=O)n(-c3cccc(C(=O)N4CCCCC4)c3)ccc2c1 |
